These results are taken from ChEMBL document CHEMBL5678798 (Clin Cancer Res, 2009).

In data set [1] the target is Serine/threonine-protein kinase SIK2 (Homo sapiens, UniProt Q9H0K1). Briefly: Inhibition of SIK2 (unknown origin).
Data set [2] is described as follows: Inhibition of N-terminal His6-tagged recombinant full-length human CDK5/N-terminal GST-tagged recombinant full-length human p35 expressed in baculovirus infected Sf21 cells at 3 uM by filter binding assay relative to control. The conditions noted are these: condition cancer. A digest of the protocol:
(§1)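 Outsourced single-concentration screen in a commercial panel of 233 protein kinases, run as radiometric filter-binding activity assays. Test agent was tested at 0.3 or 3 µmol/L, as given in each line, from a 10 mmol/L DMSO stock. Activity is expressed as percent inhibition relative to control.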

Data set [3] deals with Ephrin type-A receptor 1 (Homo sapiens) (UniProt P21709). Briefly: Inhibition of N-terminal 6His-tagged recombinant human EphA1 (568 to end residues) expressed in baculovirus infected Sf21 cells at 3 uM by filter binding assay relative to control. A digest of the protocol: as §1
The target in data set [4] is Vascular endothelial growth factor receptor 3 (Homo sapiens, UniProt P35916). Kind of data set: Inhibition of N-terminal GST-tagged recombinant human Flt4 (800 to end residues) expressed in baculovirus infected Sf21 cells by filter binding assay.
The subject of data set [5] is MCF7. Briefly: Induction of cell cycle arrest in human MCF7 cells assessed as increase in cells accumulation at G1 phase at 0.03 to 10 uM incubated for 24 to 48 hrs by propidium iodide staining based flow cytometric analysis. The format is functional. The conditions noted are these: dose 0.03-10 µM, time lower 24.0 hrs, time upper […]. The essentials: (§2)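 COLO 205, MCF-7 or NCI-H929 cells seeded in 96-well plates overnight at 37°C, then exposed to DMSO or increasing compound concentrations for 24 or 48 h. Fixed and stained with propidium iodide (Vindelov method), then analysed by flow cytometry for sub-G1, G1, S and G2-M fractions. Experiment repeated twice.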

Data set [6] concerns the target Fibroblast growth factor receptor 3 (Homo sapiens) (UniProt P22607). Briefly: Inhibition of N-terminal His6-tagged recombinant human FGFR3 (447 to 761 residues) expressed in Sf21 cells at 3 uM by filter binding assay relative to control.
Data set [7] has as its target Insulin receptor (Mus musculus) (UniProt P15208). The following applies: CD-1, dose 30.0 mg/kg, route po, time 21.0 day.
The target of data set [8] is Tyrosine-protein kinase Lck (Homo sapiens, UniProt P06239). Briefly: Inhibition of LCK (unknown origin).
Data set [9] is described as follows: Antiproliferative activity against IGF1-stimulated mouse NIH-3T3/LISN cells over expressing human IGF1R assessed as reduction in cell viability preincubated for 2 hr followed by IGF1R stimulation and measured after 72 hrs by CellTiter-Glo assay. The class given is functional, cell-based. The essentials: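 NIH-3T3 overexpressing human IGF-IR, kept in DMEM/10% FBS with 500 µg/mL G418. Seeded on collagen-coated 96-well plates and allowed to adhere 24 h. Switched to serum-free medium, compound or DMSO added for 2 h, then IGF-I 30 ng/mL. Incubated 72 h at 37°C. Read by CellTiter-Glo; IC50 by four-parameter fit.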
On the technique in general: In ATP-based viability assays light output follows the ATP content of the culture.

Data set [10] concerns MCF7. Kind of data set: Induction of cell cycle arrest in human MCF7 cells assessed as cells accumulation at G1 phase at 1 umol/L incubated for 48 hrs by propidium iodide staining based flow cytometric analysis (reference value: 67%). The following applies: dose 1 µmol/L, at 1 µM. The format is functional. The essentials:
as §2

A short description of data set [11]: Toxicity in nu/nu CD-1 mouse xenografted with human HT-29 cells assessed as reduction in body weight at 30 mg/kg, po for 21 days relative to control. The format is organism-based. The following applies: in vivo, 504 h, time 21 day.
The target in data set [12] is Serine/threonine-protein kinase TAO2 (Homo sapiens) (UniProt Q9UL54). Kind of data set: Inhibition of N-terminal 6His-tagged recombinant human TAO2 expressed in Sf21 cells at 0.3 uM by filter binding assay relative to control. The essentials: as §1
In data set [13] the target is Serine/threonine-protein kinase pim-1 (Homo sapiens) (UniProt P11309). Briefly: Inhibition of N-terminal GST-tagged recombinant human full-length Pim-1 expressed in Escherichia coli cells at 0.3 uM by filter binding assay relative to control. The essentials: as §1
The target in data set [14] is SRSF protein kinase 1 (Homo sapiens) (UniProt Q96SB4). Kind of data set: Inhibition of N-terminal GST-tagged recombinant human SRPK1 expressed in Escherichia coli at 0.3 uM by filter binding assay relative to control. A digest of the protocol:
as §1

For another data set, the system named is NCI-H929. Kind of data set: Induction of cell cycle arrest in human NCI-H929 cells assessed as decrease in cells accumulation at S phase at 0.03 to 10 uM incubated for 24 to 48 hrs by propidium iodide staining based flow cytometric analysis. The following applies: dose 0.03-10 µM, time lower 24.0 hrs, time upper […]. The class given is functional. A digest of the protocol: as §2

A short description of data set [15]: Inhibition of C-terminal His6-tagged human full length CDK2/N-terminal GST-tagged human full length cyclinA expressed in baculovirus infected Sf21 cells at 3 uM by filter binding assay relative to control. The following applies: condition cancer. The essentials: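 KinaseProfiler panel of 233 kinases: radiometric filter-binding activity assays with compound at 0.3 or 3 µmol/L. Read-out is percent inhibition.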

The target in data set [16] is Receptor-type tyrosine-protein kinase FLT3 (Homo sapiens, UniProt P36888). Kind of data set: Inhibition of N-terminal GST tagged recombinant human Flt3 (564 to end residues) expressed in Sf21 cells by filter binding assay.
In data set [17] the target is Tyrosine-protein kinase Yes (Homo sapiens) (UniProt P07947). Briefly: Inhibition of N-terminal His6 tagged recombinant full-length human Yes expressed in baculovirus infected Sf21 cells at 3 uM by filter binding assay relative to control. The essentials:
as §1

Data set [18] has as its target Macrophage-stimulating protein receptor (Homo sapiens) (UniProt Q04912). Kind of data set: Inhibition of N-terminal GST-tagged recombinant human Ron (983 to end residues) expressed in baculovirus infected Sf21 cells at 0.3 uM by filter binding assay relative to control. A digest of the protocol: as §1
In data set [19] the test system is COLO 205. Briefly: Induction of cell cycle arrest in human COLO 205 cells assessed as decrease in cells accumulation at S phase at 0.03 to 10 uM incubated for 24 to 48 hrs by propidium iodide staining based flow cytometric analysis. The following applies: dose 0.03-10 µM, time lower 24.0 hrs, time upper […]. The format is functional. The essentials: as §2
For orientation: Flow cytometry measures light scatter and fluorescence of single cells or particles in a stream.

Data set [20] concerns COLO 205. Briefly: Induction of cell cycle arrest in human COLO 205 cells assessed as increase in cells accumulation at G1 phase at 0.03 to 10 uM incubated for 24 to 48 hrs by propidium iodide staining based flow cytometric analysis. The format is functional. The conditions noted are these: dose 0.03-10 µM, time lower 24.0 hrs, time upper […]. A digest of the protocol: as §2

A short description of data set [21]: Inhibition of C-terminal His6-tagged human full length CDK2/N-terminal GST-tagged human full length cyclinA expressed in baculovirus infected Sf21 cells at 0.3 uM by filter binding assay relative to control. The following applies: condition cancer. A digest of the protocol:
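Run in an outsourced profiling panel of 233 kinases. Each kinase was tested with radiometric filter-binding activity assays at a single inhibitor concentration of 0.3 µmol/L. Inhibitor stock was 10 mmol/L in DMSO. Inhibition is reported as percent relative to control.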

Data set [22] deals with Tyrosine-protein kinase ITK/TSK (Homo sapiens, UniProt Q08881). Briefly: Inhibition of ITK (unknown origin).
Data set [23] concerns the target Serine/threonine-protein kinase PAK 3 (Homo sapiens, UniProt O75914). Briefly: Inhibition of C-terminal His6-tagged recombinant human full-length PAK3 expressed in baculovirus infected Sf21 cells by filter binding assay.

SMILES strings stand for the structures. Calls of active or inactive are those of the source. The calls are words filed in the database; no cut-off is given here.

Sequence of Tyrosine-protein kinase Yes (Homo sapiens) (P07947 2-543 limits assumed): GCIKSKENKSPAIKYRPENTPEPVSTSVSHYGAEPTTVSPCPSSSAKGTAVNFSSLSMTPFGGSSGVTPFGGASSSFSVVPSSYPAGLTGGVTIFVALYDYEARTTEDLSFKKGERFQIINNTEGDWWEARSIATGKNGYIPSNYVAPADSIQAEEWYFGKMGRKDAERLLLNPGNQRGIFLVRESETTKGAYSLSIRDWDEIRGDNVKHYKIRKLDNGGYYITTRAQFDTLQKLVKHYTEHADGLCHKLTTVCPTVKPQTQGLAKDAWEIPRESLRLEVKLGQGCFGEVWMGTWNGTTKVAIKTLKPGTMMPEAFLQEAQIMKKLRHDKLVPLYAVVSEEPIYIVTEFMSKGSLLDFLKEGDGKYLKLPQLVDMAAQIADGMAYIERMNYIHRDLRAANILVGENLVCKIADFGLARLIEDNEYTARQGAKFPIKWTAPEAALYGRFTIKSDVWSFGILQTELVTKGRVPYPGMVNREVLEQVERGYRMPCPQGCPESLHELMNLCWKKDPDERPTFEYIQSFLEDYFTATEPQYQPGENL
Sequence of Vascular endothelial growth factor receptor 3 (P35916 whole entry): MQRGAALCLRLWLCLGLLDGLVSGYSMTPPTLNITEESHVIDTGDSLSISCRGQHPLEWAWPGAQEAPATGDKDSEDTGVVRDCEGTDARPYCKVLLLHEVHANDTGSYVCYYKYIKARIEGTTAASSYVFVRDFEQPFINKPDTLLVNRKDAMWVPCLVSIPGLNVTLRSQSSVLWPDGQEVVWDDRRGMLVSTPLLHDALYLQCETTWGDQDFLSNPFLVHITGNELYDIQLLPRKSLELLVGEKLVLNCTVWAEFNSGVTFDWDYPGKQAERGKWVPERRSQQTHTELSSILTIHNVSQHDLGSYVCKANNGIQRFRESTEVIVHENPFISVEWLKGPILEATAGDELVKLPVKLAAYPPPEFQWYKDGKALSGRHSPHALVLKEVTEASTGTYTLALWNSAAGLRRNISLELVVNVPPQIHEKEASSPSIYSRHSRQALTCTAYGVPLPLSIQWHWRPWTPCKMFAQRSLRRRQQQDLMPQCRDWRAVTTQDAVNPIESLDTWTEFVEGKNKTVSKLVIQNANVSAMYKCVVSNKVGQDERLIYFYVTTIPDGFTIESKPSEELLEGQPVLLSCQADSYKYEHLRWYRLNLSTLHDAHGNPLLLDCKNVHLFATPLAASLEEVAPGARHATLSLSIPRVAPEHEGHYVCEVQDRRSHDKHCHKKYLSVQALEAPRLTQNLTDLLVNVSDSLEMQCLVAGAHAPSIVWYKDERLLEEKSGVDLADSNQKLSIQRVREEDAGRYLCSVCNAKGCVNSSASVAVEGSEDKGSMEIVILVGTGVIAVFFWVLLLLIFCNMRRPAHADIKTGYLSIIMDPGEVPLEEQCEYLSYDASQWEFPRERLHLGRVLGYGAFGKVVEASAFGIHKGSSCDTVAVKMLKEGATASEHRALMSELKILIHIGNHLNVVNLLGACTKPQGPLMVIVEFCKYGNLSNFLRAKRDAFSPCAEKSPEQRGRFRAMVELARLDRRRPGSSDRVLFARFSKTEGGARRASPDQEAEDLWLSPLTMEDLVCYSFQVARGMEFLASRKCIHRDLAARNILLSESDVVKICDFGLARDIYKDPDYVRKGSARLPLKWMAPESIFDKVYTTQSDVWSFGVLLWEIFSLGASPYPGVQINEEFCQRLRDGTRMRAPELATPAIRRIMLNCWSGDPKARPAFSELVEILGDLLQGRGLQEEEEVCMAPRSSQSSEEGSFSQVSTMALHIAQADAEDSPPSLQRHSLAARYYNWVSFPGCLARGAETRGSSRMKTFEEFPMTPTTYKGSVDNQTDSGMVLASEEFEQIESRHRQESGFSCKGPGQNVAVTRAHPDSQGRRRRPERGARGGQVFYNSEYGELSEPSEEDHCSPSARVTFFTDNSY
Sequence of SRSF protein kinase 1 (Homo sapiens) (Q96SB4 whole entry): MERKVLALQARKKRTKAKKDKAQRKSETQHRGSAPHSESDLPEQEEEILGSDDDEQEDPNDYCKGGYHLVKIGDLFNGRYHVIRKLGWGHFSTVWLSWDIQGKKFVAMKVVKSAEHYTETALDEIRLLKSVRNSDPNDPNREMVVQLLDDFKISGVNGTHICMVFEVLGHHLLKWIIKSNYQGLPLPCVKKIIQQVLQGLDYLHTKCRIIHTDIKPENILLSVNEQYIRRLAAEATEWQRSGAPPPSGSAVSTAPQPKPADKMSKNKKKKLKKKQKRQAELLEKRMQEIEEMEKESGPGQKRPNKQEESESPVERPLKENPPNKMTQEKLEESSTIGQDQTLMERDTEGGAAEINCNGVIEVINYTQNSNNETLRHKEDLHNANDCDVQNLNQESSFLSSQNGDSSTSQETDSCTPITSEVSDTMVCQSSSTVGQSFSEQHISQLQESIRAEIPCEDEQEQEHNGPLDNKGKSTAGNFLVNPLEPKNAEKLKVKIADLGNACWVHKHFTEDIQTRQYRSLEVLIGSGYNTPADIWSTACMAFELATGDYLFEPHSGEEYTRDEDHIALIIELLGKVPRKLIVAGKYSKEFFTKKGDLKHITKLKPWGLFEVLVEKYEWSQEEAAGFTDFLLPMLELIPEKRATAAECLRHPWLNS
Sequence of Tyrosine-protein kinase ITK/TSK (Q08881 whole entry): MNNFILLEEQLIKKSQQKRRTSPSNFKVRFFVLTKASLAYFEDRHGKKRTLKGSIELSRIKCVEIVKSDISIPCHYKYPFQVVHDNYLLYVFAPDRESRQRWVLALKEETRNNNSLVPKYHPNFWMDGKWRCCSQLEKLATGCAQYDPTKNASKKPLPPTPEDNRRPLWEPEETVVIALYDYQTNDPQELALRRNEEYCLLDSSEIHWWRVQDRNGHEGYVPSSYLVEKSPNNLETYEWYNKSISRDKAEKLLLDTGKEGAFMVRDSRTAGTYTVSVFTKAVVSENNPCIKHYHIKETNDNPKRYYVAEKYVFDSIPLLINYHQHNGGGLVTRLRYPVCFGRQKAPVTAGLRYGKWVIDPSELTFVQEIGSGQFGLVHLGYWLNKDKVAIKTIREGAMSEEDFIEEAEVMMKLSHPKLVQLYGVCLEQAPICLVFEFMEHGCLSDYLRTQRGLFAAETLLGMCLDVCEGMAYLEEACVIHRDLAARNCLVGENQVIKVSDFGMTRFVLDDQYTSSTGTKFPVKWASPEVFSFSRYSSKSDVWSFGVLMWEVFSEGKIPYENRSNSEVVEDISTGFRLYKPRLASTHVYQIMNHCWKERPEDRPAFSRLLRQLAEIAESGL
Sequence of Serine/threonine-protein kinase TAO2 (Homo sapiens) (Q9UL54 whole entry): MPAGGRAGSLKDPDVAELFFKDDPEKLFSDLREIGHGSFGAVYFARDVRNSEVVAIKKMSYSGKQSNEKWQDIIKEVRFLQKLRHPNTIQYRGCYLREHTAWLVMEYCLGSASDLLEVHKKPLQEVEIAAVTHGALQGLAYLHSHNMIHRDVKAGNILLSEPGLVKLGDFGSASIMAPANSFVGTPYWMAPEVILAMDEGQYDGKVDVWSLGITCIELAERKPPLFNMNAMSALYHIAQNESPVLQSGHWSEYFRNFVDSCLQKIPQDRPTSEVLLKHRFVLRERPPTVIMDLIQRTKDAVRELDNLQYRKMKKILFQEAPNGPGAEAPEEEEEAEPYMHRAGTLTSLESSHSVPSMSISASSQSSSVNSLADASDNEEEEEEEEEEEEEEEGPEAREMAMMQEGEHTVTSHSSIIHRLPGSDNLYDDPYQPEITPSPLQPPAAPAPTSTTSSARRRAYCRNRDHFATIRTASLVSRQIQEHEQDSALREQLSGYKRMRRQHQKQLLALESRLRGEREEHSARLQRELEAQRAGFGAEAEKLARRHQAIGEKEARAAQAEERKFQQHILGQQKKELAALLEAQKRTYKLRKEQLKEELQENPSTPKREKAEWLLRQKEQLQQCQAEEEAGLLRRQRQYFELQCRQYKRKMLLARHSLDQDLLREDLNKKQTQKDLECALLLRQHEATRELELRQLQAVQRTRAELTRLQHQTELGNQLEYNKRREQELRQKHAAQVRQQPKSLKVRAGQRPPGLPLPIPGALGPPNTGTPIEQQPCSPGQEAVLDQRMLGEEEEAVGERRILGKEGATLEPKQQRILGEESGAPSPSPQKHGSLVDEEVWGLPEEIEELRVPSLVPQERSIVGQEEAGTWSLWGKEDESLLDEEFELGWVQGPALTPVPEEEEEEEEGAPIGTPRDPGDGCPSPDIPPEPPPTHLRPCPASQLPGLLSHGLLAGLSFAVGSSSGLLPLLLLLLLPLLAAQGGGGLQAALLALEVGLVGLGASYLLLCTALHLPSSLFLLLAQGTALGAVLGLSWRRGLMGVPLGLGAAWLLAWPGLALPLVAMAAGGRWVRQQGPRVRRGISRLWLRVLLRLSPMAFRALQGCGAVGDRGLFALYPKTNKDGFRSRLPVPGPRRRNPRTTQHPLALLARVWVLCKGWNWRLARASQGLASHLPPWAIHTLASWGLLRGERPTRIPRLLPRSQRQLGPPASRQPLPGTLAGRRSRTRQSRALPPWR
Sequence of Tyrosine-protein kinase Lck (P06239 whole entry): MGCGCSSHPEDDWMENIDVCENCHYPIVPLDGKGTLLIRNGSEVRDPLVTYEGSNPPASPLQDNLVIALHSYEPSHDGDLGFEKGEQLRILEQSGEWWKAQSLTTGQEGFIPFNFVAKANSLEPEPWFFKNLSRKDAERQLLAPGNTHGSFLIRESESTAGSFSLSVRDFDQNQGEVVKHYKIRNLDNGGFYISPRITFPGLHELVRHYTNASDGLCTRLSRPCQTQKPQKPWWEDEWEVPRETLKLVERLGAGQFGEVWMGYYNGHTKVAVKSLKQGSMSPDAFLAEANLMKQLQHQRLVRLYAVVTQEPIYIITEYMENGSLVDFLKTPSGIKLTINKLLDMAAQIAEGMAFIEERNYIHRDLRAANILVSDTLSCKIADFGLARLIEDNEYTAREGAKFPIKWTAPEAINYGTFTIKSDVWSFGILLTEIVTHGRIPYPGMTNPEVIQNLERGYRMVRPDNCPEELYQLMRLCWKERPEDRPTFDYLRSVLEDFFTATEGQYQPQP

What is called IC50 is the concentration that gives 50% inhibition. Usually inhibition stands for the drop in the measured response relative to a control, in per cent. Regarding `CCc1cc(Nc2nccc(-c3c(-c4ccc(OC)c(C(=O)Nc5c(F)cccc5F)c4)nc4ccccn34)n2)c(OC)cc1N1CCC(N2CCN(S(C)(=O)=O)CC2)CC1`, the half-maximal inhibitory concentration (IC50) in [1] is above 10 µM; in data set [4], 159 nM; in data set [8], 8 µM; in data set [9] it was 60 nM; in data set [16], 2850 nM; in [22], above 25 µM. In addition, in data set [23], the IC50 was found to be 103 nM. Also, the inhibition at 3 µM is -24% in data set [2] and 8% in data set [15]. Moreover, the inhibition in data set [3] is 22%; in data set [6], 25%; in data set [12] it was 1%; in data set [13], -8%; in [14], 1%; in data set [17], 27%. In addition, the inhibition in data set [18] is -8%. Besides, the outcome in the data set on MCF7 [5], in the data set with NCI-H929, with COLO 205 [19] and in the data set with COLO 205 [20] was Active. The inhibition entry in data set [7] is “inactive”. For the same compound, the Activity is 76% in the data set with MCF7 [10] and “Non-Toxic” in data set [11]. Moreover, the inhibition at 0.3 µM in data set [21] stood at 2%.
